Broadly, the MIC is the lowest concentration found to suppress growth.

Values after ≈ are worked out from the molar mass of the structure shown.

These results are taken from ChEMBL document CHEMBL1781906, “New quinolin-4-yl-1,2,3-triazoles carrying amides, sulphonamides and amidopiperazines as potential antitubercular agents” (2011).

What all share (format): functional
The subject of test [1] is Escherichia coli. As to the kind of experiment: Antibacterial activity against Escherichia coli ATCC 25922 after 18 to 24 hrs by […].
Test [2] has as its system Klebsiella pneumoniae. As to the kind of experiment: Antibacterial activity against Klebsiella pneumoniae after 18 to 24 hrs by […].
Test [3] concerns Streptococcus pyogenes. As to the kind of experiment: Antibacterial activity against Streptococcus pyogenes after 18 to 24 hrs by serial plate dilution method.
Test [4] relates to Mycolicibacterium fortuitum. As to the kind of experiment: Antimycobacterial activity against Mycobacterium fortuitum ATCC 19542 after 7 days by resazurin method. The settings on record: ATCC 19542, 168 h. In a few lines: (§1)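 MIC was determined by resazurin microplate assay. Resazurin turns from blue to pink when reduced by viable cells, and wells with no colour change were scored as inhibited. Isoniazid and rifampicin were reference drugs.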
A general note: The colour change of resazurin is a common sign of viable cells or microbes.

The subject of test [5] is Mycolicibacterium smegmatis. As to the kind of experiment: Antimycobacterial activity against Mycobacterium smegmatis ATCC 19420 after 7 days by resazurin method. The settings on record: ATCC 19420, 168 h. A digest of the protocol:
as §1

In test [6] the test system is Pseudomonas aeruginosa. In words: Antibacterial activity against Pseudomonas aeruginosa ATCC 27853 after 18 to 24 hrs by […].
Test [7] relates to Staphylococcus aureus. As to the kind of experiment: Antibacterial activity against Staphylococcus aureus ATCC 25923 after 18 to 24 hrs by serial plate dilution method.
Test [8] relates to Mycobacterium tuberculosis. As to the kind of experiment: Antimycobacterial activity against Mycobacterium tuberculosis H37Rv ATCC 27294 assessed as inhibition of bacterial growth at 1 to 100 ug/ml after 7 days by resazurin method. A digest of the protocol:
(§2)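 H37Rv was grown in Middlebrook 7H9 broth with 10% OADC, diluted to McFarland 2 in the same medium, and added to fresh medium in 96-well plates with compound. Compounds were tested at 1, 10 and 100. The dye turned pink in controls after […] at 37 °C.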

The test system of test [9] is Mycobacterium tuberculosis. As to the kind of experiment: Antimycobacterial activity against Mycobacterium tuberculosis H37Rv ATCC 27294 after 7 days by resazurin method. To be noted: H37Rv ATCC 27294, 168 h. In a few lines: as §2

With `COc1ccc2nc(C)cc(-n3cc(CNC(=O)C4CCC4)nn3)c2c1`, the MIC in test [1] was 1.6 µg/mL (≈ 4.55 µM); in test [2] it was 1.6 µg/mL (≈ 4.55 µM); in test [3], 0.8 µg/mL (≈ 2.28 µM); in test [4] it was 100 µg/mL (≈ 285 µM); in [5] it was 100 µg/mL (≈ 285 µM); in [6], 0.8 µg/mL (≈ 2.28 µM). For the same compound, the MIC came out at 1.6 µg/mL (≈ 4.55 µM) in test [7] and 10 µg/mL (≈ 28.5 µM) in [9]. The “inhibition (INH)” value in test [8] came out at 85%.

Turning to `COc1ccc2nc(C)cc(-n3cc(CNS(=O)(=O)c4ccc(F)cc4)nn3)c2c1`, the MIC was 3.12 µg/mL (≈ 7.3 µM) in [1]; 3.12 µg/mL (≈ 7.3 µM) in test [2]; 0.4 µg/mL (≈ 0.936 µM) in [3]; 100 µg/mL (≈ 234 µM) in test [4]; 100 µg/mL (≈ 234 µM) in [5]; 0.8 µg/mL (≈ 1.87 µM) in [6]. Further, the figures for the MIC in test [7] and in [9] were 0.4 µg/mL (≈ 0.936 µM) and 1 µg/mL (≈ 2.34 µM), respectively. The “inhibition (INH)” value in [8] came out at 85%.

For `COc1ccc2nc(C)cc(-n3cc(CNC(=O)C4CC4)nn3)c2c1`, the MIC stood at 0.4 µg/mL (≈ 1.19 µM) in test [1]; 0.2 µg/mL (≈ 0.593 µM) in test [2]; 0.4 µg/mL (≈ 1.19 µM) in [3]; 100 µg/mL (≈ 296 µM) in test [4]; 100 µg/mL (≈ 296 µM) in [5]; 1.6 µg/mL (≈ 4.74 µM) in test [6]. For the same compound, the minimal inhibitory concentration (MIC) in test [7] was found to be 0.4 µg/mL (≈ 1.19 µM); in test [9], 1 µg/mL (≈ 2.96 µM). Also, the “inhibition (INH)” value in test [8] is 90%.

Turning to `COc1ccc(C(=O)N2CCN(Cc3cn(-c4cc(C)nc5ccc(OC)cc45)nn3)CC2)cc1`, the MIC came out at 0.4 µg/mL (≈ 0.846 µM) in test [1]; 1.6 µg/mL (≈ 3.39 µM) in [2]; 1.6 µg/mL (≈ 3.39 µM) in test [3]; 10 µg/mL (≈ 21.2 µM) in [4]; 5 µg/mL (≈ 10.6 µM) in test [5]; 3.12 µg/mL (≈ 6.6 µM) in [6]. The minimum inhibitory concentration (MIC) worked out at 0.8 µg/mL (≈ 1.69 µM) in [7] and 0.625 µg/mL (≈ 1.32 µM) in [9]. In [8], the “inhibition (INH)” value came to 90%.

For `CCc1ccc(C(=O)NCc2cn(-c3cc(C)nc4ccc(OC)cc34)nn2)cc1`, the MIC stood at 3.12 µg/mL (≈ 7.77 µM) in [1]; 3.12 µg/mL (≈ 7.77 µM) in test [2]; 3.12 µg/mL (≈ 7.77 µM) in test [3]; 100 µg/mL (≈ 249 µM) in test [4]; 100 µg/mL (≈ 249 µM) in test [5]; 6.25 µg/mL (≈ 15.6 µM) in test [6]. Further, the MIC in [7] was determined as 3.12 µg/mL (≈ 7.77 µM); in test [9], 100 µg/mL (≈ 249 µM). Also, in test [8], the “inhibition (INH)” value turned out to be 80%.

For the compound `COc1ccc2nc(C)cc(-n3cc(CNC(C)=O)nn3)c2c1`, the MIC in test [1] is 0.1 µg/mL (≈ 0.321 µM); in test [2], 0.1 µg/mL (≈ 0.321 µM); in test [3] it was 0.2 µg/mL (≈ 0.642 µM); in test [4], 10 µg/mL (≈ 32.1 µM); in [5], 10 µg/mL (≈ 32.1 µM); in test [6] it was 0.2 µg/mL (≈ 0.642 µM). For the same compound, the MIC in test [7] amounted to 0.4 µg/mL (≈ 1.28 µM); in test [9], 0.625 µg/mL (≈ 2.01 µM). Besides, the “inhibition (INH)” value in test [8] is given as 95%.

Consider `COc1ccc2nc(C)cc(-n3cc(CNC(=O)c4ccc(C(F)(F)F)cc4)nn3)c2c1`, for which the MIC in test [1] was 0.4 µg/mL (≈ 0.906 µM); in test [2] it was 0.2 µg/mL (≈ 0.453 µM); in test [3], 0.2 µg/mL (≈ 0.453 µM); in test [4], 5 µg/mL (≈ 11.3 µM); in test [5], 10 µg/mL (≈ 22.7 µM); in test [6], 0.4 µg/mL (≈ 0.906 µM). Further, the minimal inhibitory concentration (MIC) was 0.4 µg/mL (≈ 0.906 µM) in test [7] and 0.625 µg/mL (≈ 1.42 µM) in [9]. Further, the “inhibition (INH)” value in test [8] was found to be 95%.

On to `COc1ccc2nc(C)cc(-n3cc(CNS(=O)(=O)c4ccc(C)cc4)nn3)c2c1`, for which the MIC in [1] was determined as 6.25 µg/mL (≈ 14.8 µM); in test [2], 6.25 µg/mL (≈ 14.8 µM); in test [3], 6.25 µg/mL (≈ 14.8 µM); in [4], 100 µg/mL (≈ 236 µM); in [5], 100 µg/mL (≈ 236 µM); in test [6], 6.25 µg/mL (≈ 14.8 µM). Further, the MIC in test [7] came to 3.12 µg/mL (≈ 7.37 µM); in test [9], 10 µg/mL (≈ 23.6 µM). Further, the “inhibition (INH)” value in test [8] came to 85%.
